Results: ChEMBL document CHEMBL4330143, “Maximizing ER-α Degradation Maximizes Activity in a Tamoxifen-Resistant Breast Cancer Model: Identification of GDC-0927” (ACS Med Chem Lett, 2019)
The source made the active and inactive calls. The rule behind the calls is not given here.

How the values were obtained:
[1] = Unbound AUC (0 to 24 hrs) in nude mouse xenografted with tamoxifen-resistant human MCF7 cells at 100 mg/kg, po daily for 28 days measured on day 28 post last dose; assay type: ADME, organism-based; conditions: in vivo
Procedure, shortened: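 Tamoxifen-resistant MCF-7 xenograft mice carrying subcutaneous 0.72 mg estradiol pellets. Plasma pharmacokinetics sampled on day 28 of the study, at take-down.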

[2] = target: T1, Mineralocorticoid receptor (Homo sapiens) (UniProt P08235); assay: Agonist activity at MR (unknown origin) by transcriptional reporter assay
T1 sequence (whole entry): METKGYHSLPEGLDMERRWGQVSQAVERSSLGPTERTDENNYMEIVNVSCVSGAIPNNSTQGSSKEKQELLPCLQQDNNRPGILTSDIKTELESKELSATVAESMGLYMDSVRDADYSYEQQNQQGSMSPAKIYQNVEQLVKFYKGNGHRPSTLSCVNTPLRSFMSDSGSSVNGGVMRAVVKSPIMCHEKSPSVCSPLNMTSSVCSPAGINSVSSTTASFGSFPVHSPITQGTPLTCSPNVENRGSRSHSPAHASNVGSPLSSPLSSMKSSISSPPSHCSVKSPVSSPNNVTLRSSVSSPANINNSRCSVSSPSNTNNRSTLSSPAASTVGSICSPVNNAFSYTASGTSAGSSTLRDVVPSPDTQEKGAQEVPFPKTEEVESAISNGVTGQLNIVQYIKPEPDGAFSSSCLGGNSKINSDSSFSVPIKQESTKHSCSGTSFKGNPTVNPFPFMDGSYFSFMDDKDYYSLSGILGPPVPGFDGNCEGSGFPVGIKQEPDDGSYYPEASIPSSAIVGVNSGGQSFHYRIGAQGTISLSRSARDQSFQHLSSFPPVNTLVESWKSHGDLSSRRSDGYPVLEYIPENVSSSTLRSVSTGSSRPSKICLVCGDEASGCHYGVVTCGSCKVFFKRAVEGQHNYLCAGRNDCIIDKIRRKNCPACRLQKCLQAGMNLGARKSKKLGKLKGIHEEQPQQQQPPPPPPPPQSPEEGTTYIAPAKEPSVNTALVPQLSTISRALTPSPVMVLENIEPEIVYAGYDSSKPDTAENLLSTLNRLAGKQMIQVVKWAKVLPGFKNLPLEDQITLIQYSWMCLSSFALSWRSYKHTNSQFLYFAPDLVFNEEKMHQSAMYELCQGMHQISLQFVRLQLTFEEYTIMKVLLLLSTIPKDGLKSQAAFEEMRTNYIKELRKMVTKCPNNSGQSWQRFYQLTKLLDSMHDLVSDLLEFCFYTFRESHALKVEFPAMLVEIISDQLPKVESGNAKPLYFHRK

Cytochrome P450 2D6 = Cytochrome P450 2D6 (Homo sapiens, UniProt P10635); assay: Competitive inhibition of CYP2D6 (unknown origin); assay type: ADME
Sequence of Cytochrome P450 2D6 (P10635 whole entry): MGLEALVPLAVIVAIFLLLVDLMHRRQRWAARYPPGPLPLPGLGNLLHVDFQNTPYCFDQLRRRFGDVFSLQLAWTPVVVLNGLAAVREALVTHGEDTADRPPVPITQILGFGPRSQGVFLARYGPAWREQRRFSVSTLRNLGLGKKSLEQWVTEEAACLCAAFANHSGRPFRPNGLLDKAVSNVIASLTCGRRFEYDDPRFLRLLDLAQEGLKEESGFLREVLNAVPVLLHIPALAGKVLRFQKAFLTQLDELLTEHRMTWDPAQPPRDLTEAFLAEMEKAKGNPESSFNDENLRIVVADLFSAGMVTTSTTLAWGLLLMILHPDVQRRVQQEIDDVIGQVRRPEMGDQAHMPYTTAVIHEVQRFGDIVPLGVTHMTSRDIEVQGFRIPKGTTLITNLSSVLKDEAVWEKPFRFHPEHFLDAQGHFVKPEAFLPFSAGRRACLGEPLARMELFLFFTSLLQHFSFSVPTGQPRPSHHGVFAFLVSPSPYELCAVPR

## CC1=C(c2cccc(O)c2)[C@H](c2ccc(OCCN3CC(CF)C3)cc2)Oc2ccc(O)cc21
[1]
  fAUC: 130 ng·h/mL
[2]
  Activity: inactive
Cytochrome P450 2D6
  IC50: > 10 µM
